From ChEMBL document CHEMBL4138226, “Marine Natural Product Honaucin A Attenuates Inflammation by Activating the Nrf2-ARE Pathway” (J Nat Prod, 2018)
Where a name gives a salt, the structure may show the parent alone. Each block holds one compound with its values, some of them ahead of it. Activity calls are given as the source filed them. The rule behind the calls is not given here.

Columns and labels:
[1] = biological target: T1, Keap1/Nrf2 (Homo sapiens) (UniProt Q16236+Q14145); test: Activation of Keap1/Nrf2 in human MCF7 cells assessed as Nrf2 stabilization at 15 uM incubated overnight by luciferase reporter gene based luminescence assay; type: cell-based
Procedure, shortened: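 MCF7 cells stably carrying an Nrf2-responsive firefly luciferase construct, grown with G418, seeded 5 × 10^4 cells/well and left overnight at 37 °C. Compound added in DMSO (tested range 1.98–15.0 μM), incubated overnight. Cells washed, lysed 15 min at room temperature, luminescence read after substrate injection. Activation = % RLU over untreated cells, DMSO value subtracted. Triplicate technical wells; positive controls tBHQ and DMF.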

MCF7 = test: Cytotoxicity against human MCF7 cells assessed as decrease in cell viability at 15 uM by MTT assay; type: cell-based; conditions: mcf7, 15 µM
Procedure, shortened: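 Nrf2-reporter MCF7 cells seeded and dosed as in the reporter assay (1.98–15.0 μM in DMSO, overnight at 37 °C). Cells washed, then 1 mg/mL MTT in serum-free DMEM for 25 min at 37 °C. Formazan dissolved in DMSO, absorbance read at 570 and 630 nm, background subtracted. Viability given as % of untreated control, mean ± standard error.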

[2] = biological target: T2, Kelch-like ECH-associated protein 1/Nuclear factor erythroid 2-related factor 2 (Mus musculus) (UniProt Q60795+Q9Z2X8); test: Activation of Keap1/Nrf2 in mouse LPS-induced RAW264.7 cells assessed as change in Ccrl2 expression level at 4 to 12 uM pretreated for 1 hr followed by LPS addition measured after 30 to 180 mins; type: cell-based
Procedure, shortened: (§1)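 RAW 264.7 macrophages (DMEM, 10% FBS) grown near confluent; compound (4 or 12 μM) or EtOH vehicle 1 h at 37 °C, then LPS (E. coli O26:B6, 0.5 μg/mL) for 30 or 180 min; triplicate wells. TRIzol total RNA, rRNA depletion, Illumina HiSeq2000 100 bp single-end reads; DESeq2 differential expression versus matched LPS-only control.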

Mus musculus [3] = test: Antiinflammatory activity in hypersensitivity CD1 mouse ear edema model assessed as PMA-induced ear edema at 0.3 umol/ear applied topically pretreated for 10 mins followed by PMA application measured after 6 hrs (reference value: 32.5 +/- 7.5%); type: functional
[4] = biological target: T2, Kelch-like ECH-associated protein 1/Nuclear factor erythroid 2-related factor 2 (Mus musculus); test: Activation of Keap1/Nrf2 in mouse LPS-induced RAW264.7 cells assessed as change in IL-1alpha expression level at 4 to 12 uM pretreated for 1 hr followed by LPS addition measured after 30 to 180 mins; type: cell-based; procedure, shortened: as §1
[5] = biological target: T2, Kelch-like ECH-associated protein 1/Nuclear factor erythroid 2-related factor 2 (Mus musculus); test: Activation of Keap1/Nrf2 in mouse LPS-induced RAW264.7 cells assessed as change in Ccl22 expression level at 4 to 12 uM pretreated for 1 hr followed by LPS addition measured after 30 to 180 mins; type: cell-based; procedure, shortened: as §1
Mus musculus [6] = test: Antiinflammatory activity in hypersensitivity CD1 mouse ear edema model assessed as PMA-induced ear edema at 0.1 umol/ear applied topically pretreated for 10 mins followed by PMA application measured after 6 hrs (reference value: 32.5 +/- 7.5%); type: functional
[7] = biological target: T2, Kelch-like ECH-associated protein 1/Nuclear factor erythroid 2-related factor 2 (Mus musculus); test: Activation of Keap1/Nrf2 in mouse LPS-induced RAW264.7 cells assessed as change in Tnfaip3 expression level at 4 to 12 uM pretreated for 1 hr followed by LPS addition measured after 30 to 180 mins; type: cell-based; procedure, shortened: as §1
Mus musculus [8] = test: Antiinflammatory activity in hypersensitivity CD1 mouse ear edema model assessed as PMA-induced ear edema at 3 umol/ear applied topically pretreated for 10 mins followed by PMA application measured after 6 hrs (reference value: 32.5 +/- 7.5%); type: functional
[9] = biological target: T2, Kelch-like ECH-associated protein 1/Nuclear factor erythroid 2-related factor 2 (Mus musculus); test: Activation of Keap1/Nrf2 in mouse LPS-induced RAW264.7 cells assessed as change in Cd83 expression level at 4 to 12 uM pretreated for 1 hr followed by LPS addition measured after 30 to 180 mins; type: cell-based; procedure, shortened: as §1
[10] = biological target: T2, Kelch-like ECH-associated protein 1/Nuclear factor erythroid 2-related factor 2 (Mus musculus); test: Activation of Keap1/Nrf2 in mouse LPS-induced RAW264.7 cells assessed as change in Irf1 expression level at 4 to 12 uM pretreated for 1 hr followed by LPS addition measured after 30 to 180 mins; type: cell-based; procedure, shortened: as §1
[11] = biological target: T2, Kelch-like ECH-associated protein 1/Nuclear factor erythroid 2-related factor 2 (Mus musculus); test: Activation of Keap1/Nrf2 in mouse LPS-induced RAW264.7 cells assessed as increase in […] expression level at 4 to 12 uM pretreated for 1 hr followed by LPS addition measured after 30 to 180 mins; type: cell-based; procedure, shortened: as §1
[12] = biological target: T2, Kelch-like ECH-associated protein 1/Nuclear factor erythroid 2-related factor 2 (Mus musculus); test: Activation of Keap1/Nrf2 in mouse LPS-induced RAW264.7 cells assessed as increase in Slc7a11 expression level at 4 to 12 uM pretreated for 1 hr followed by LPS addition measured after 30 to 180 mins; type: cell-based; procedure, shortened: as §1
[13] = biological target: T2, Kelch-like ECH-associated protein 1/Nuclear factor erythroid 2-related factor 2 (Mus musculus); test: Activation of Keap1/Nrf2 in mouse LPS-induced RAW264.7 cells assessed as increase in Gclm expression level at 4 to 12 uM pretreated for 1 hr followed by LPS addition measured after 30 to 180 mins; type: cell-based; procedure, shortened: as §1
[14] = biological target: T2, Kelch-like ECH-associated protein 1/Nuclear factor erythroid 2-related factor 2 (Mus musculus); test: Activation of Keap1/Nrf2 in mouse LPS-induced RAW264.7 cells assessed as change in IL-1beta expression level at 4 to 12 uM pretreated for 1 hr followed by LPS addition measured after 30 to 180 mins; type: cell-based; procedure, shortened: as §1
[15] = biological target: T2, Kelch-like ECH-associated protein 1/Nuclear factor erythroid 2-related factor 2 (Mus musculus); test: Activation of Keap1/Nrf2 in mouse LPS-induced RAW264.7 cells assessed as downregulation of Socs3 expression level at 4 to 12 uM pretreated for 1 hr followed by LPS addition measured after 30 mins; type: cell-based; procedure, shortened: as §1
[16] = biological target: T2, Kelch-like ECH-associated protein 1/Nuclear factor erythroid 2-related factor 2 (Mus musculus); test: Activation of Keap1/Nrf2 in mouse LPS-induced RAW264.7 cells assessed as change in Nfkbiz expression level at 4 to 12 uM pretreated for 1 hr followed by LPS addition measured after 30 to 180 mins; type: cell-based; procedure, shortened: as §1
[17] = biological target: T2, Kelch-like ECH-associated protein 1/Nuclear factor erythroid 2-related factor 2 (Mus musculus); test: Activation of Keap1/Nrf2 in mouse LPS-induced RAW264.7 cells assessed as change in Fos expression level at 4 to 12 uM pretreated for 1 hr followed by LPS addition measured after 30 to 180 mins; type: cell-based; procedure, shortened: as §1
[18] = biological target: T2, Kelch-like ECH-associated protein 1/Nuclear factor erythroid 2-related factor 2 (Mus musculus); test: Activation of Keap1/Nrf2 in mouse LPS-induced RAW264.7 cells assessed as increase in Hmox1 expression level at 12 uM pretreated for 1 hr followed by LPS addition measured after 30 to 180 mins; type: cell-based; procedure, shortened: as §1
[19] = biological target: T2, Kelch-like ECH-associated protein 1/Nuclear factor erythroid 2-related factor 2 (Mus musculus); test: Activation of Keap1/Nrf2 in mouse LPS-induced RAW264.7 cells assessed as increase in Prdx1 expression level at 4 to 12 uM pretreated for 1 hr followed by LPS addition measured after 30 to 180 mins; type: cell-based; procedure, shortened: as §1
[20] = biological target: T2, Kelch-like ECH-associated protein 1/Nuclear factor erythroid 2-related factor 2 (Mus musculus); test: Activation of Keap1/Nrf2 in mouse LPS-induced RAW264.7 cells assessed as increase in Akr1b8 expression level at 4 to 12 uM pretreated for 1 hr followed by LPS addition measured after 30 to 180 mins; type: cell-based; procedure, shortened: as §1
[21] = biological target: T2, Kelch-like ECH-associated protein 1/Nuclear factor erythroid 2-related factor 2 (Mus musculus); test: Activation of Keap1/Nrf2 in mouse LPS-induced RAW264.7 cells assessed as change in Fosl1 expression level at 4 to 12 uM pretreated for 1 hr followed by LPS addition measured after 30 to 180 mins; type: cell-based; procedure, shortened: as §1
[22] = biological target: T2, Kelch-like ECH-associated protein 1/Nuclear factor erythroid 2-related factor 2 (Mus musculus); test: Activation of Keap1/Nrf2 in mouse LPS-induced RAW264.7 cells assessed as change in Procr expression level at 4 to 12 uM pretreated for 1 hr followed by LPS addition measured after 30 to 180 mins; type: cell-based; procedure, shortened: as §1
[23] = biological target: T1, Keap1/Nrf2 (Homo sapiens); test: Activation of Keap1/Nrf2 in human MCF7 cells assessed as Nrf2 stabilization incubated overnight by luciferase reporter gene based luminescence assay; type: cell-based
Procedure, shortened: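 NRF2 luciferase reporter MCF7 stable cells in DMEM/10% FBS with G418, seeded 5 × 10^4 cells/well, overnight adherence; DMSO-dissolved compound 1.98–15.0 μM, overnight 37 °C/5% CO2. Lysed in passive lysis buffer, firefly luciferase substrate injected, luminescence read. Activation (%) = (treated − untreated)/untreated × 100, DMSO value subtracted; tBHQ and DMF positive controls; three technical replicates per biological replicate.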

[24] = biological target: T2, Kelch-like ECH-associated protein 1/Nuclear factor erythroid 2-related factor 2 (Mus musculus); test: Activation of Keap1/Nrf2 in mouse LPS-induced RAW264.7 cells assessed as change in Nfkbia expression level at 4 to 12 uM pretreated for 1 hr followed by LPS addition measured after 30 to 180 mins; type: cell-based; procedure, shortened: as §1
[25] = biological target: T2, Kelch-like ECH-associated protein 1/Nuclear factor erythroid 2-related factor 2 (Mus musculus); test: Activation of Keap1/Nrf2 in mouse LPS-induced RAW264.7 cells assessed as change in IFNb1 expression level at 4 to 12 uM pretreated for 1 hr followed by LPS addition measured after 30 to 180 mins; type: cell-based; procedure, shortened: as §1
[26] = biological target: T2, Kelch-like ECH-associated protein 1/Nuclear factor erythroid 2-related factor 2 (Mus musculus); test: Activation of Keap1/Nrf2 in mouse LPS-induced RAW264.7 cells assessed as increase in Srxn1 expression level at 4 to 12 uM pretreated for 1 hr followed by LPS addition measured after 30 to 180 mins; type: cell-based; procedure, shortened: as §1
[27] = biological target: T2, Kelch-like ECH-associated protein 1/Nuclear factor erythroid 2-related factor 2 (Mus musculus); test: Activation of Keap1/Nrf2 in mouse LPS-induced RAW264.7 cells assessed as downregulation of Rasgef1 expression level at 4 to 12 uM pretreated for 1 hr followed by LPS addition measured after 30 mins; type: cell-based; procedure, shortened: as §1
[28] = biological target: T2, Kelch-like ECH-associated protein 1/Nuclear factor erythroid 2-related factor 2 (Mus musculus); test: Activation of Keap1/Nrf2 in mouse LPS-induced RAW264.7 cells assessed as change in TNF expression level at 4 to 12 uM pretreated for 1 hr followed by LPS addition measured after 30 to 180 mins; type: cell-based; procedure, shortened: as §1
[29] = biological target: T2, Kelch-like ECH-associated protein 1/Nuclear factor erythroid 2-related factor 2 (Mus musculus); test: Activation of Keap1/Nrf2 in mouse LPS-induced RAW264.7 cells assessed as increase in Sqstm1 expression level at 4 to 12 uM pretreated for 1 hr followed by LPS addition measured after 30 to 180 mins; type: cell-based; procedure, shortened: as §1
[30] = biological target: T2, Kelch-like ECH-associated protein 1/Nuclear factor erythroid 2-related factor 2 (Mus musculus); test: Activation of Keap1/Nrf2 in mouse LPS-induced RAW264.7 cells assessed as change in Cd300lb expression level at 4 to 12 uM pretreated for 1 hr followed by LPS addition measured after 30 to 180 mins; type: cell-based; procedure, shortened: as §1
Mus musculus [31] = test: Antiinflammatory activity in hypersensitivity CD1 mouse ear edema model assessed as PMA-induced ear edema at 1 umol/ear applied topically pretreated for 10 mins followed by PMA application measured after 6 hrs (reference value: 32.5 +/- 7.5%); type: functional
[32] = biological target: T2, Kelch-like ECH-associated protein 1/Nuclear factor erythroid 2-related factor 2 (Mus musculus); test: Activation of Keap1/Nrf2 in mouse LPS-induced RAW264.7 cells assessed as change in […] expression level at 4 to 12 uM pretreated for 1 hr followed by LPS addition measured after 30 to 180 mins; type: cell-based; procedure, shortened: as §1

T1 sequence (Q14145 whole entry, looked up): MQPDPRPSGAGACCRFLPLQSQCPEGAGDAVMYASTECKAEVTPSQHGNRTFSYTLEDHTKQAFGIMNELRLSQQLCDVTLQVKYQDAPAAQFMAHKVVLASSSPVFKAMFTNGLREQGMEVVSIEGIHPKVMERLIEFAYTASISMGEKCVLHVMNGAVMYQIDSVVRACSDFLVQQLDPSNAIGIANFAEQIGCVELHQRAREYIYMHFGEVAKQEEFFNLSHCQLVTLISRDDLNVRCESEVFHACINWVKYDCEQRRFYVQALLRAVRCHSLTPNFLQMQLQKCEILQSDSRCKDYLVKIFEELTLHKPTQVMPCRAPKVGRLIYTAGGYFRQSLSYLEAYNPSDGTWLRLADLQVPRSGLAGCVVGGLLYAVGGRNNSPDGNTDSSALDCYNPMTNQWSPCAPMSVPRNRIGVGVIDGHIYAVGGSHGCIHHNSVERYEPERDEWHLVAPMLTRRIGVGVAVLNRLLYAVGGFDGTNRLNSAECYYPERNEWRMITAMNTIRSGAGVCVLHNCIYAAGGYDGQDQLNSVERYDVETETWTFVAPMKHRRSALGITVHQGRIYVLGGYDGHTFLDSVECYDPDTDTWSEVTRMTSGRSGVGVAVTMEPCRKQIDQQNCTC
T1 sequence (Q16236 whole entry, looked up): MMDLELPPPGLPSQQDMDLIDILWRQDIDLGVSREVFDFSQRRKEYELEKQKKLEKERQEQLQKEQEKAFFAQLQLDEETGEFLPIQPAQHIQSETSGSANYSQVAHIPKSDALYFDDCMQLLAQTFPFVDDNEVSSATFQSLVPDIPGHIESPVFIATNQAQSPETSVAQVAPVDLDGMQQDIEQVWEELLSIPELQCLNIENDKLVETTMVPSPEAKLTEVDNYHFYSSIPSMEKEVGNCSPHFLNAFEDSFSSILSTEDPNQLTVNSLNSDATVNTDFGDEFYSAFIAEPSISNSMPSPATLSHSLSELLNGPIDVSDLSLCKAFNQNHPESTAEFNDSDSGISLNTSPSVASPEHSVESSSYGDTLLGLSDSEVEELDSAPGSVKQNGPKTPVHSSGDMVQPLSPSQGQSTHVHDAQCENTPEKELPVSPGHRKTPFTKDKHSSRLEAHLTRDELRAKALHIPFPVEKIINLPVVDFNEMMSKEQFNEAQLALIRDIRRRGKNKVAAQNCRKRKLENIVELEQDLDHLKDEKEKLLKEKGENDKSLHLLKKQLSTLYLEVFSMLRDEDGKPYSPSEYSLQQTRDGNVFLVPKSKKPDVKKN
T2 sequence (Q60795 whole entry, looked up): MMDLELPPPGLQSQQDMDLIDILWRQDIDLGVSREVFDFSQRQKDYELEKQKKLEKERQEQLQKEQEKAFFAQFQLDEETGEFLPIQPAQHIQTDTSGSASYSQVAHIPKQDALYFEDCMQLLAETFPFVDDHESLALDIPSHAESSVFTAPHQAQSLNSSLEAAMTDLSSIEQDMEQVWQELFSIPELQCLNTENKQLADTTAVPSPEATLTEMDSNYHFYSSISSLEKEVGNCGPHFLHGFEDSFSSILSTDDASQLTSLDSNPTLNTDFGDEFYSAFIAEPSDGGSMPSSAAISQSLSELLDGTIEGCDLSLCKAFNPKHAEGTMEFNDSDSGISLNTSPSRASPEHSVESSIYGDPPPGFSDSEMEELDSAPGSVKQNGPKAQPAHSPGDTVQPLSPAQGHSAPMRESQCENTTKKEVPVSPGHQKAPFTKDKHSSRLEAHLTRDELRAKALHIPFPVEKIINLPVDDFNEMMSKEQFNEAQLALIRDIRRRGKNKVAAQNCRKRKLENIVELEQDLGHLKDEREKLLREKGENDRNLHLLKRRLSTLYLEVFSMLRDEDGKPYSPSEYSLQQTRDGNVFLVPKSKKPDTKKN
T2 sequence (Q9Z2X8 whole entry, looked up): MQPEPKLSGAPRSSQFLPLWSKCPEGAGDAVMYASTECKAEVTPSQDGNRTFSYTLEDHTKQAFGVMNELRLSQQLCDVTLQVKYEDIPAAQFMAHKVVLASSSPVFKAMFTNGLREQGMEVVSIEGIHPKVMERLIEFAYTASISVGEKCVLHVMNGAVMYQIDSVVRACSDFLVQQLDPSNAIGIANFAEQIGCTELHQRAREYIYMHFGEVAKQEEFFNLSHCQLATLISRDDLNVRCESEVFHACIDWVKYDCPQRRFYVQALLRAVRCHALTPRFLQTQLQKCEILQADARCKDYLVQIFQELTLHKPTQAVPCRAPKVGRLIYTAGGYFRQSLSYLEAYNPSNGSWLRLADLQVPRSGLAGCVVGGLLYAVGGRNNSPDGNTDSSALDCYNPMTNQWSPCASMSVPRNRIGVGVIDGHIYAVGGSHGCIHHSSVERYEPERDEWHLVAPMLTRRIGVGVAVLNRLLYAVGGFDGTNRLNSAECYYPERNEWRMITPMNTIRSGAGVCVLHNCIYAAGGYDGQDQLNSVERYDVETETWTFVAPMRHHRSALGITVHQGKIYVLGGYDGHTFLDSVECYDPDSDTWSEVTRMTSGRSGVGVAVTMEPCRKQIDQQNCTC

- Activity [1]: Active
Structure (SMILES): COC(=O)/C=C/C(=O)OC [DIMETHYL FUMARATE]
- Activity (MCF7): Toxic

- Activity [1]: Active
Structure (SMILES): CC(C)(C)c1cc(O)ccc1O [E319]
- Activity (MCF7): Toxic

Structure (SMILES): O=C(/C=C/CCl)O[C@@H]1COC(=O)C1
- Activity [2]: Active
- Activity (Mus musculus [3]): 10%
- Activity [4]: Active
- Activity [5]: Active
- Activity (Mus musculus [6]): 17.1%
- Activity [7]: Active
- Activity (Mus musculus [8]): 51.4%
- Activity [9]: Active
- Activity [10]: Active
- Activity [11]: Active
- Activity [12]: Active
- Activity [13]: Active
- Activity [14]: Active
- Activity [15]: Active
- Activity [16]: Active
- Activity [17]: Active
- Activity [18]: Active
- Activity [19]: Active
- Activity [20]: Active
- Activity [21]: Active
- Activity [22]: Active
- Activity [23]: Dose-dependent effect
- Activity [24]: Active
- Activity [25]: Active
- Activity [26]: Active
- Activity [27]: Active
- Activity [28]: Active
- Activity (MCF7): Toxic
- Activity [29]: Active
- Activity [30]: Active
- Activity (Mus musculus [31]): 27.6%
- Activity [32]: Active
